Assay results taken from article PMC7845017 (ACS Central Science, 2021).

Key:
Experiment in all cases: Broth microdilution MIC
[1] = tested on: K. pneumoniae NCTC418; type: cell-based, Klebsiella pneumoniae; details: K. pneumoniae NCTC418, Müller-Hinton medium, 16–20 h at 37 °C; at least two independent duplicates
Summary of the method: (§1)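 MIC reported in μg/mL. Each strain was grown in Müller-Hinton medium and incubated for 16–20 h at 37 °C. Every strain was tested in at least two independent duplicates.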

[2] = tested on: P. aeruginosa PAO1; type: cell-based, Pseudomonas aeruginosa; details: P. aeruginosa PAO1, Müller-Hinton medium, 16–20 h at 37 °C; at least two independent duplicates
Summary of the method: as §1

[3] = tested on: A. baumannii ATCC 19606; type: cell-based, Acinetobacter baumannii; details: A. baumannii ATCC 19606, Müller-Hinton medium, 16–20 h at 37 °C; at least two independent duplicates
Summary of the method: as §1

[4] = tested on: E. coli W3110; type: cell-based, Escherichia coli; details: E. coli W3110, Müller-Hinton medium, 16–20 h at 37 °C; at least two independent duplicates
Summary of the method: as §1

| Substance | K. pneumoniae MIC [1] | P. aeruginosa MIC [2] | A.baumannii MIC [3] | E. coli MIC [4] |
| --- | --- | --- | --- | --- |
| ILPWKWPWWPWRR [sr-Indo] | 16 µg/mL | >64 µg/mL | 8 µg/mL | 16 µg/mL |
| KYKKALKKLAKLL [rac-SB1] | 16 µg/mL | 2 µg/mL | 2 µg/mL | 1 µg/mL |
| VQWRAIRVRVIR [sr-DJK5] | >64 µg/mL | >64 µg/mL | >64 µg/mL | 16 µg/mL |
| KYKKALKKLAKLL [sr-SB1] | >64 µg/mL | >64 µg/mL | >64 µg/mL | 32 µg/mL |
| polymyxin B [PMB, reference compound] | 0.25 µg/mL | 0.25 µg/mL | 0.25 µg/mL | 0.25 µg/mL |

The next lines start with the values.

| K. pneumoniae MIC [1] | P. aeruginosa MIC [2] | A.baumannii MIC [3] | E. coli MIC [4] | Substance |
| --- | --- | --- | --- | --- |
| >64 µg/mL | >64 µg/mL | >64 µg/mL | 16 µg/mL | KYKKALKKLAKLL [sr^1/3-SB1] |
| >64 µg/mL | >64 µg/mL | >64 µg/mL | 16 µg/mL | KYKKALKKLAKLL [sr^3/1-SB1] |
